# Test results taken from ChEMBL document CHEMBL1134015 (Bioorg Med Chem Lett, 2001).
# What was measured:
# Mus musculus [1] = test: In vivo anaesthetic activity after intravenous administration in MF-1 mice was determined by loss of righting reflex using probit analysis; format: functional
# [2] = biological target: GABA-A receptor; anion channel; test: Inhibition of [35S]TBPS binding to Gamma-aminobutyric acid A receptor of rat brain membranes; format: cell membranes, Membrane
# [3] = tested on: GABA-A receptor; anion channel; test: Inhibition of [35S]TBPS binding to Gamma-aminobutyric acid A (GABA-A) receptor of rat whole brain membranes (inactive); format: cell membranes
# Outline: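 Rat whole-brain membranes. Inhibition of [35S]TBPS radioligand binding at the GABA-A receptor. […] Means of three experiments.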
# Rattus norvegicus [4] = species on record: Rattus norvegicus; test: Burst suppression ratio (BSR) profile in male Wistar rats; format: functional
# Outline: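 Male Wistar rats (218–420 g), with extradural electrodes implanted and at least 7 days recovery, lightly hand-restrained. IV injection over 10 s into a tail vein by computer-controlled infusion pump. […] BSR extracted from EEG. Read-outs: onset (first 0.25 s burst-suppression epoch), time to max BSR, time to 50% BSR decrease, time to regain righting reflex. Mean and SEM.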
# Rattus norvegicus [5] = species on record: Rattus norvegicus; test: Time to the first 0.25 s burst suppression epoch(onset of anaesthesa) in male Wistar rats; format: functional
# Rattus norvegicus [6] = species on record: Rattus norvegicus; test: Maximum BSR reached in male Wistar rats; format: functional
# Rattus norvegicus [7] = species on record: Rattus norvegicus; test: Time taken to reach the maximum BSR in male Wistar rats; format: functional
# Rattus norvegicus [8] = species on record: Rattus norvegicus; test: Time required to gain the righting reflex in male Wistar rats; format: functional, organism-based
# Rattus norvegicus [9] = species on record: Rattus norvegicus; test: Time taken for 50% decrease in the BSR in male Wistar rats; format: functional
# Mus musculus [10] = test: In vivo anaesthetic activity after intravenous administration in MF-1 mice was determined by loss of righting reflex using probit analysis; Convulsant; format: functional, organism-based
Structure (SMILES),HD50 (Mus musculus [1]) [µM/kg],IC50 [2] [µM],other results
CNc1c(C(C)C)cc(CN2CCOCC2)cc1C(C)C,51,> 100,
CCOC(=O)C1CCN(Cc2cc(C(C)C)c(N)c(C(C)C)c2)CC1,14.4,,IC50 [3]: Not Active
CC(C)c1cc(CN2CCSCC2)cc(C(C)C)c1O,25.5,27.6,
CC(C)c1cc(CN2CCSCC2)cc(C(C)C)c1N,22.9,> 100,
CC(=O)N1CCN(Cc2cc(C(C)C)c(O)c(C(C)C)c2)CC1,38.8,> 100,
CC(C)c1cc(CCN2CCOCC2)cc(C(C)C)c1O,35.8,> 100,
CC(C)c1cc(CN2CCOCC2)cc(C(C)C)c1O,32,> 100,BSR (Rattus norvegicus [4]): 51 µM/kg; Onset time (Rattus norvegicus [5]): 16.2 s; Max BSR (Rattus norvegicus [6]): 54.9%; Time to max. BSR (Rattus norvegicus [7]): 40 s; Recovery time (Rattus norvegicus [8]): 3.8 min; Offset time (Rattus norvegicus [9]): 1.7 min
CC(C)c1cc(CN2CCOCC2)cc(C(C)C)c1N,36.5,> 100,
CCOC(=O)C1CCN(Cc2cc(C(C)C)c(O)c(C(C)C)c2)CC1,19,31,
CC(C)c1cccc(C(C)C)c1O [PROPOFOL],68,,Onset time (Rattus norvegicus [5]): 13.2 s; Max BSR (Rattus norvegicus [6]): 55%; Time to max. BSR (Rattus norvegicus [7]): 30 s; Recovery time (Rattus norvegicus [8]): 5.2 min; Offset time (Rattus norvegicus [9]): 1.4 min
CC(C)c1cc(CN2CCOCC2)cc(C(C)C)c1,,> 30,HD50 (Mus musculus [10]): Convulsant
CC(C)c1cc(CN2CCOCC2)cc(C(C)C)c1N(C)C,83,> 30,
CC(C)c1cc(C(=O)CN2CCSCC2)cc(C(C)C)c1O,68.5,> 10,
CC(=O)Nc1c(C(C)C)cc(CN2CCOCC2)cc1C(C)C,>282,> 10,
CC(C)c1cc(CN(C)Cc2ccccc2)cc(C(C)C)c1O,25.1,> 10,
